Active and inactive are the calls of the source.
Assays:
[1] = organism: Mus musculus; assay: Antinociceptive response was determined in mice using hot plate flick method; type: functional
How it was run: (§1)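 Mice, 8 per dose, given analogues sc and placed on a 55.0 °C hot plate 5 min later. Two control latencies at least 10 min apart, normally 8–12 s. Endpoint is paw lick or jump. %MPE = [(test − control)/(40 − control)] × 100. ED50 with confidence limits, or percent effect at a single dose.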

[2] = organism: Mus musculus; assay: Antinociceptive response was determined in mice using tail flick method; type: functional
How it was run: (§2)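 Mice; epibatidine analogues given i.t., tail-flick (D'Amour–Smith) latency read 5 min later. Baseline 2–4 s, 10 s cutoff. %MPE = [(test − control)/(10 − control)] × 100. Eight to twelve mice per dose, at least four doses for dose–response; ED50 with confidence limits, or percent effect at a single dose.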

[3] = organism: Mus musculus; assay: Antinociceptive response was determined in mice using hypothermia method; type: functional
How it was run: (§3)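 Rectal temperature in mice by thermistor probe inserted 24 mm, read just before and at several times after sc saline or analogue. ED50 with confidence limits, or change at a single dose.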

[4] = tested on: Mus musculus; assay: Percent effect on the body temperature was measured at a dose of 1 mg/kg; type: functional
[5] = organism: Mus musculus; assay: Antinociceptive response was determined in mice using spontaneous activity method; type: functional
How it was run: (§4)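 Mice given 0.9% saline or analogue sc and put in individual photocell activity cages 5 min later. Beam interruptions counted over the next 10 min. ED50 with confidence limits, or percent effect at a single dose.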

[6] = tested on: Mus musculus; assay: Antinociceptive response was determined in mice at a dose 10 mg/kg using tail flick method; type: functional; how it was run: as §2
[7] = tested on: Mus musculus; assay: Percent effect on the body temperature was measured at a dose of 10 mg/kg; type: functional
[8] = tested on: Mus musculus; assay: Antinociceptive response was determined in mice at a dose of 10 mg/kg using hot plate flick method; type: functional; how it was run: as §1
[9] = tested on: Mus musculus; assay: Antinociceptive response was determined in mice at a dose of 10 mg/kg using spontaneous activity method; type: functional; how it was run: as §4
[10] = molecular target: Neuronal acetylcholine receptor; alpha4/beta2 (Rattus norvegicus, UniProt P09483+P12390); assay: Inhibition of alpha beta[3H]epibatidine binding to Nicotinic acetylcholine receptor alpha4-beta2 of rat cerebral cortex; type: tissue-based
[11] = tested on: Mus musculus; assay: Antinociceptive response was determined in mice at a dose of 10 mg/kg using hypothermia method; type: functional; how it was run: as §3
[12] = tested on: Mus musculus; assay: Antinociceptive response was determined in mice at a dose 15 mg/kg using tail flick method; type: functional; how it was run: as §2
[13] = molecular target: Neuronal acetylcholine receptor subunit alpha-7 (Rattus norvegicus, UniProt Q05941); assay: Inhibition of [125I]-iodo-MLA binding to Nicotinic acetylcholine receptor alpha-7 of rat cerebral cortex; type: tissue-based
[14] = tested on: Mus musculus; assay: Antinociceptive response was determined in mice at a dose of 15 mg/kg using hot plate flick method; type: functional; how it was run: as §1
[15] = tested on: Mus musculus; assay: Percent effect on the body temperature was measured at a dose of 5 mg/kg; type: functional
[16] = tested on: Mus musculus; assay: Antinociceptive response was determined in mice at a dose of 1 mg/kg using hot plate flick method; type: functional

Neuronal acetylcholine receptor subunit alpha-7, sequence (Q05941 whole entry): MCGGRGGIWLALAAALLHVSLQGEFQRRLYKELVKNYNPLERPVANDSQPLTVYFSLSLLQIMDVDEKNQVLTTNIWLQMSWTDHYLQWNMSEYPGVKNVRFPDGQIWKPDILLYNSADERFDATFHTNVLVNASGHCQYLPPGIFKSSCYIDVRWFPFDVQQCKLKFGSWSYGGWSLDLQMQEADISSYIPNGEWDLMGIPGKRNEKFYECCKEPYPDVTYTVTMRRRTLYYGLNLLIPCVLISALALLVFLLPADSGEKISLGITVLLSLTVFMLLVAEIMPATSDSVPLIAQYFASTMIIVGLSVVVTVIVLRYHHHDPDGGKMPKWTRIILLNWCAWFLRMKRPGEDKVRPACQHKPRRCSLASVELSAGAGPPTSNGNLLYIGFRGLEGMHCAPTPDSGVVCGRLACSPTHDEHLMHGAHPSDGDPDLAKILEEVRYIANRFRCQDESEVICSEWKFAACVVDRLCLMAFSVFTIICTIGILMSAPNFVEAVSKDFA
Neuronal acetylcholine receptor; alpha4/beta2, sequence (P09483 whole entry): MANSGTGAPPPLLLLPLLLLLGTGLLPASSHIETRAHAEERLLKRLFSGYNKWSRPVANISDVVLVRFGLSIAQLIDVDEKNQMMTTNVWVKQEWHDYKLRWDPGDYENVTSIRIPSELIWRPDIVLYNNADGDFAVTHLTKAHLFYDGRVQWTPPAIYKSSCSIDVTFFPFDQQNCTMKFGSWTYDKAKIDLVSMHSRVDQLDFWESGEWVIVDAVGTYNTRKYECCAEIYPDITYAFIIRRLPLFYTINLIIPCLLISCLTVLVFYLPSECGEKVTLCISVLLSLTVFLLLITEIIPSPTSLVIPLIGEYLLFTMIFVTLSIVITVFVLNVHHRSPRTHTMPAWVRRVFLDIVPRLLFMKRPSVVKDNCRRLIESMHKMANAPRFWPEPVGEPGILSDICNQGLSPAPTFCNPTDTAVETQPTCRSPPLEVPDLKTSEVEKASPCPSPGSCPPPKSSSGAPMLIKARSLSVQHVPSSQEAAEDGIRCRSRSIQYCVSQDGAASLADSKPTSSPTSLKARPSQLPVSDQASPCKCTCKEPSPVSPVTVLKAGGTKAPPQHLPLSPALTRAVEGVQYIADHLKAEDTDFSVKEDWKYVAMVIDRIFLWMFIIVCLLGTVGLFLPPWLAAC
Neuronal acetylcholine receptor; alpha4/beta2, sequence (P12390 whole entry): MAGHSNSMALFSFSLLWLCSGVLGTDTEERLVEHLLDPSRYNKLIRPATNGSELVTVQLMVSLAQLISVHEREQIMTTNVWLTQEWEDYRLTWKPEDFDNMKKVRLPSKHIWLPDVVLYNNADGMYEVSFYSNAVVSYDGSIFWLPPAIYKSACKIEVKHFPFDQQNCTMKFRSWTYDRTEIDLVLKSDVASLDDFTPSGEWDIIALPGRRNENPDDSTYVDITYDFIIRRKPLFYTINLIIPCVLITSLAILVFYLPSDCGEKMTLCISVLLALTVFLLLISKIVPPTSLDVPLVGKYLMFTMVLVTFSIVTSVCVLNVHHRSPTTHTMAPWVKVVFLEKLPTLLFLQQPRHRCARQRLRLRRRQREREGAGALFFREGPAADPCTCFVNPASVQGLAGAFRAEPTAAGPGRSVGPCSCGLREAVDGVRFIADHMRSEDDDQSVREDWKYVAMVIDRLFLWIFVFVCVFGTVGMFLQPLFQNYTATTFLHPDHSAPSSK

Row | SMILES | AD50 [1] [mg/kg] | ED50 [5] [mg/kg] | Response [6] [%] | AD50 [2] [mg/kg] | ED50 [8] [mg/kg] | Ki [10] [nM] | Response [11] [%] | further results
1 | Clc1ccc([C@H]2C[C@@H]3CC[C@H]2N3)cn1 [(-)-EPIBATIDINE] | – | – | – | – | – | – | – | ED50 [1]: 0.004 mg/kg; ED50 [2]: 0.004 mg/kg; ED50 [3]: 0.001 mg/kg
2 | O=[N+]([O-])c1ccc(-c2cc(C3CC4CCC3N4)cnc2F)cc1 (centres undefined) | 0.12 | 0.22 | 5 | 0.003 | – | – | – | Body temperature [4]: 0%
3 | Fc1ncc(C2CC3CCC2N3)cc1-c1cccc(Cl)c1 (centres undefined) | 0.45 | – | 3 | 0.01 | 14 | 0.07 | 0 | Body temperature [7]: 0%; Response [9]: 15%
4 | COc1ccc(-c2cc(C3CC4CCC3N4)cnc2F)cc1 (centres undefined) | 0.52 | 3.6 | 2 | 0.05 | 16 | 0.06 | 0 | Body temperature [4]: 10%
5 | Fc1ccc(C2CC3CCC2N3)cn1 (centres undefined) | – | – | – | – | – | 0.02 | – | –
6 | Fc1ncc(C2CC3CCC2N3)cc1-c1ccccc1 (single isomer, unassigned; (+)) | 2.4 | – | – | 1 | – | – | – | Response [12]: 7%; Ki [13]: > 2000 nM; ED50 ([14]; dose 15 mg/kg): 8 mg/kg; Response ([11]; 10 mg/kg): -0.4%
7 | O=[N+]([O-])c1cccc(-c2cc(C3CC4CCC3N4)cnc2F)c1 (centres undefined) | 0.13 | 6.5 | 3 | 0.0005 | 20 | 0.05 | 0 | Body temperature [15]: 5%
8 | Fc1ncc(C2CC3CCC2N3)cc1-c1ccc(Cl)cc1 (centres undefined) | 0.26 | – | 2 | 0.0003 | 7 | 0.04 | 0 | Body temperature [7]: 0%; Response [9]: 50%
9 | Fc1ncc(C2CC3CCC2N3)cc1-c1ccccc1 (stereo in doubt; (-)-5a) | 0.7 | – | – | 0.08 | 10 | 0.26 | – | Response [12]: 5%; Ki [13]: > 2000 nM; Response ([11]; 10 mg/kg): -0.8%
10 | Fc1cccc(-c2cc(C3CC4CCC3N4)cnc2F)c1 (centres undefined) | – | 0.36 | – | 0.005 | – | – | – | ED50 [1]: 3.3 mg/kg; Body temperature [4]: 0%; AD50 [16]: 20 mg/kg; ED50 [2]: 3.5 mg/kg; ED50 [3]: 1.8 mg/kg
11 | CN1CCC[C@H]1c1cccnc1 [NICOTINE] | – | 0.5 | – | – | – | – | – | ED50 [1]: 0.65 mg/kg; ED50 [2]: 1.3 mg/kg; ED50 [3]: 1 mg/kg
12 | Fc1ccc(-c2cc(C3CC4CCC3N4)cnc2F)cc1 (centres undefined) | 0.23 | 2 | 2 | 0.0005 | 15 | 0.02 | 10 | Body temperature [4]: inactive
13 | COc1cccc(-c2cc(C3CC4CCC3N4)cnc2F)c1 (centres undefined) | 2 | 6 | 0 | 0.008 | 8 | 0.12 | 0 | Body temperature [7]: 0%
14 | Fc1ncc(C2CC3CCC2N3)cc1-c1ccccc1 (racemic) | 1.2 | 4.7 | – | 0.5 | – | – | – | Response [12]: 3%; Ki [13]: > 2000 nM; ED50 ([14]; Mus musculus, read-out: ED50): 4 mg/kg; Response ([11]; 10 mg/kg): -0.5%
15 | Nc1ccc(-c2cc(C3CC4CCC3N4)cnc2F)cc1 (centres undefined) | 1.8 | 6 | 2 | 0.005 | 10 | 0.09 | 0 | Body temperature [15]: 0%
16 | Nc1cccc(-c2cc(C3CC4CCC3N4)cnc2F)c1 (centres undefined) | 0.82 | 8.5 | 1 | 0.009 | 4 | 0.16 | 0 | Body temperature [15]: 5%

— ChEMBL document CHEMBL1138739, “Synthesis, nicotinic acetylcholine receptor binding, and antinociceptive properties of 2'-fluoro-3'-(substituted phenyl)deschloroepibatidine analogues. Novel nicotinic antagonist” (J Med Chem, 2004)
